In assay [1] the test system is Colletotrichum acutatum. Briefly: Antifungal activity against Colletotrichum acutatum assessed as inhibition of microcyclic conidiation at 25 degC measured after 4 to 24 hr. It is filed as functional. The essentials: (§1)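 C. acutatum CECT 20240 conidia (PDA, 25 °C, continuous light, 7 days) as a 100 µL droplet of 5 × 10^5 conidia mL-1 on Parafilm-covered slides in sealed Petri dishes. Volatile applied to filter paper in the vapour phase at ≥4 doses, 0.13–1351.35 µL L-1, with water control. Incubated at 25 °C and scored microscopically at 4 and 24 h. Five dishes per dose, experiment run twice.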

Assay [2] relates to Colletotrichum acutatum. Nature of the assay: Antifungal activity against Colletotrichum acutatum assessed as inhibition of pore appressorial formation at 25 degC measured after 4 to 24 hr. Type of assay: functional. The essentials:
as §1

The test system of assay [3] is Colletotrichum acutatum. Briefly: Antifungal activity against Colletotrichum acutatum assessed as inhibition of appressorium pigmentation at 25 degC measured after 4 to 24 hr. Type of assay: functional. The essentials: as §1
Assay [4] concerns Colletotrichum acutatum. Briefly: Antifungal activity against Colletotrichum acutatum assessed as inhibition of appressorium formation at 25 degC measured after 4 to 24 hr. Type of assay: functional. The essentials:
as §1

Assay [5] concerns Colletotrichum acutatum. Briefly: Antifungal activity against Colletotrichum acutatum assessed as inhibition of germination at 25 degC measured after 4 to 24 hr. It is filed as functional. The essentials: as §1
Assay [6] deals with Colletotrichum acutatum. Briefly: Antifungal activity against Colletotrichum acutatum assessed as inhibition of mycelial growth at 25 degC measured after 8 days. It is filed as functional. The essentials:
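A 5 mm PDA mycelial disc was placed in a sealed 74 mL dish holding 20 mL PDA. Volatile on filter paper under the lid at ≥6 doses, 33.78–1351.35 µL L-1, with extra doses for some compounds; water control. Colony diameter read after 8 days at 25 °C; five dishes per dose, run twice. MID, ID95 and ID50 from probit regression on log dose.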

The test system of assay [7] is Colletotrichum acutatum. Nature of the assay: Antifungal activity against Colletotrichum acutatum assessed as high disorganization of cell components at 33.78 ul/L by transmission electrol microscopy. Type of assay: functional, organism-based.
Assay [8] has as its system Colletotrichum acutatum. Nature of the assay: Antifungal activity against Colletotrichum acutatum assessed as disruption of cell wall at 33.78 ul/L by transmission electrol microscopy. Type of assay: functional, organism-based.
In assay [9] the test system is Colletotrichum acutatum. Nature of the assay: Antifungal activity against Colletotrichum acutatum assessed as disruption of plasma membrane at 33.78 ul/L by transmission electrol microscopy. Type of assay: functional, organism-based.
Assay [10] concerns Colletotrichum acutatum. Briefly: Antifungal activity against Colletotrichum acutatum inoculated in strawberry fruits assessed as fruit damaging at >=20 ul/L measured after 7 days. It is filed as functional. The procedure, abridged:
(§2)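 Strawberry fruits (cv. Camarosa) at commercial maturity inoculated with 10^6 conidia mL-1. Filter paper carrying 4, 5, 10, 20 or 50 µL L-1 volatile placed next to the fruit; inoculated untreated fruit as control. Kept at 25 °C under continuous light; damage rated at 7 days (0 = intact, 1 = covered with mycelia). Eight replicates, mean ± SE.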

Assay [11] deals with Colletotrichum acutatum. Briefly: Antifungal activity against Colletotrichum acutatum inoculated in strawberry fruits assessed as fruit damaging at 10 ul/L measured after 7 days. Type of assay: functional. The procedure, abridged: as §2
Assay [12] concerns Colletotrichum acutatum. Nature of the assay: Antifungal activity against Colletotrichum acutatum inoculated in strawberry fruits assessed as fruit damaging at 5 ul/L measured after 7 days. Type of assay: functional, organism-based. The procedure, abridged:
as §2

In assay [13] the test system is Colletotrichum acutatum. Briefly: Antifungal activity against Colletotrichum acutatum inoculated in strawberry fruits assessed as fruit damaging at 4 ul/L measured after 7 days. Type of assay: functional, organism-based. The procedure, abridged:
as §2

The values that follow come from ChEMBL document CHEMBL3045505, “Antifungal activity of strawberry fruit volatile compounds against Colletotrichum acutatum” (2007).

The source made the active and inactive calls. The calls are words filed in the database; no cut-off is given here.

Consider `CCC/C=C/CO`, for which the MID came to 135.13 uL/L in assay [1]; 33.78 uL/L in assay [2]; 33.78 uL/L in assay [3]; 33.78 uL/L in assay [4]; 135.13 uL/L in assay [5]; 268.92 uL/L in assay [6]. Also, in assay [6], the ID50 is on record as 151.76 uL/L. The ID95 in assay [6] turned out to be 253.78 uL/L.

On to `CCCCCCOC(C)=O` [HEXYL ACETATE], for which the MID in [1] is reported as 1351.35 uL/L; in assay [2], 337.84 uL/L; in assay [3], 337.84 uL/L; in assay [4], 1351.35 uL/L; in assay [5], 1351.35 uL/L; in assay [6], 6441.89 uL/L. For the same molecule, in assay [6], the ID50 was determined as 718.65 uL/L. Moreover, in assay [6], the ID95 is 5100.41 uL/L.

Turning to `CCC/C=C/COC(C)=O`, the MID came to 337.84 uL/L in assay [1]; 135.13 uL/L in assay [2]; 135.13 uL/L in assay [3]; 337.84 uL/L in assay [4]; 337.84 uL/L in [5]; 651.35 uL/L in [6]. In [6], the ID50 amounted to 221.62 uL/L. Besides, in assay [6], the ID95 amounted to 584.86 uL/L.

As to `CCC/C=C/C=O`, the outcome in assay [7], in assay [8] and in [9] was Active. The Activity is listed as 100% in assay [10] and 87.5% in assay [11]. Moreover, the outcome in assay [12] and in [13] was inactive. Also, the MID amounted to 6.76 uL/L in [1]; 1.35 uL/L in [2]; 1.35 uL/L in [3]; 6.76 uL/L in assay [4]; 6.76 uL/L in assay [5]; 33.65 uL/L in [6]. For the same molecule, the ID50 in assay [6] is given as 26.89 uL/L. In [6], the ID95 turned out to be 32.97 uL/L.

For `CCCCCC=O` [HEXANAL], the MID in assay [1] amounted to 33.78 uL/L; in [2], 6.76 uL/L; in [3] it was 6.76 uL/L; in assay [4] it was 33.78 uL/L; in assay [5] it was 33.78 uL/L; in assay [6], 272.16 uL/L. In addition, in assay [6], the ID50 was 151.35 uL/L. For the same molecule, the ID95 in assay [6] is 256.49 uL/L.

As for `CC/C=C\CCOC(C)=O` [(Z)-hex-3-en-1-yl acetate], the MID in assay [1] is given as 337.84 uL/L; in [2], 135.13 uL/L; in assay [3], 135.13 uL/L; in [4], 337.84 uL/L; in assay [5], 337.84 uL/L; in [6] it was 2476.35 uL/L. Further, the ID50 in [6] amounted to 503.11 uL/L. Also, the ID95 in assay [6] is reported as 2063.11 uL/L.

`CCCCCCO` [1-HEXANOL]: the MID in [1] came out at 337.84 uL/L; in assay [2], 33.78 uL/L; in assay [3], 33.78 uL/L; in assay [4], 337.84 uL/L; in [5], 337.84 uL/L; in assay [6], 270.27 uL/L. In addition, the ID50 in assay [6] is 151.35 uL/L. In addition, the ID95 in assay [6] amounted to 255.14 uL/L.

For the molecule `CC/C=C\CCO` [CIS-3-HEXENOL], the MID in [1] amounted to 337.84 uL/L; in assay [2], 135.13 uL/L; in assay [3] it was 135.13 uL/L; in assay [4], 337.84 uL/L; in assay [5] it was 337.84 uL/L; in assay [6] it was 640.54 uL/L. Moreover, in assay [6], the ID50 is reported as 230.14 uL/L. Further, in assay [6], the ID95 came out at 595 uL/L.
